JMJD2C inh = blocks human GASC-1 demethylase activity; inhibition, % at 2.35 µM; actives 0.069% (n = 330,000); GST-JMJD2C(1-420) H3K9me3 demethylation, DELFIA europium; Q9H3R0;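 active = more than half of a compound's replicate wells show inhibition beyond 50%, single wells judged on their own value; inconclusive = some, but no more than half, of replicates pass 50% inhibition; inactive = no replicate passes 50% inhibition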;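 also: signal counts dimethyl H3K9 product captured on neutravidin plate; 0% = median of DMSO wells and 100% = 0.3 times that DMSO median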
AHR act = human AHR activation; P35869; AHR-responsive luciferase reporter cells, luminescence; activation, % at 5 µM; actives 2.5% (n = 320,000); AID 2796; in the data active = activation above about 47%;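 also: 0% = vehicle wells and 100% = reference agonist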
Target sequence (P35869 whole entry, looked up): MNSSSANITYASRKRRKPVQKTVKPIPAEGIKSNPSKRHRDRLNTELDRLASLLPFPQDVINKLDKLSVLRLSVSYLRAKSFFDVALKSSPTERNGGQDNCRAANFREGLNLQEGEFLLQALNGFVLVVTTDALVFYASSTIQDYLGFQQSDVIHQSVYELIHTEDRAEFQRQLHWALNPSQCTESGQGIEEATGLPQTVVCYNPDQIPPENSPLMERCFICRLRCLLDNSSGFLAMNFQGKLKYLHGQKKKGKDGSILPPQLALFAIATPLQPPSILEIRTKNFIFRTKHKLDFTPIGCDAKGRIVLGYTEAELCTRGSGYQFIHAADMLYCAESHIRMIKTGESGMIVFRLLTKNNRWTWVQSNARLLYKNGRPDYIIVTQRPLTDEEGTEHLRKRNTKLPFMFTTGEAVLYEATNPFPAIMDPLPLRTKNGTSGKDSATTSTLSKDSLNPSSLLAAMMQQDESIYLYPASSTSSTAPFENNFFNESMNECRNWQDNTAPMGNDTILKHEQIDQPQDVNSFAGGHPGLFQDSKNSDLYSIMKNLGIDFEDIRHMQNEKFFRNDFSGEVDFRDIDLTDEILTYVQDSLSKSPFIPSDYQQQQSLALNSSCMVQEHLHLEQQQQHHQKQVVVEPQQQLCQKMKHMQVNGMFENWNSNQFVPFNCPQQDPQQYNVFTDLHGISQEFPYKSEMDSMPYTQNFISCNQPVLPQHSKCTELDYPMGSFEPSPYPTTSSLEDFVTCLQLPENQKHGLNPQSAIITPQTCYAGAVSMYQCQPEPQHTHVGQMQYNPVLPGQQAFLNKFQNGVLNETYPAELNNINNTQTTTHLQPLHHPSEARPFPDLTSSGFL
SR-BI DiI-HDL act = enhances SR-BI lipid uptake from DiI-HDL. CHO ldlA[mSR-BI] cells, DiI-HDL uptake fluorescence, 3 h; 100 = double the neutral-control signal. activation, % at 12.5 µM. actives 0.096% (n = 320,000). AID 504775;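 active = mean replicate activation of at least 60% and every replicate at or above 60%; inconclusive = mean or all-replicate condition met, but not both; inactive = mean below 60% and not all replicates reaching 60%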;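 also: 0% = median plate neutral-control signal and 100% = twice that signal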
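Assay system: CHO ldlA[mSR-BI] cells, LDL receptor-null, SR-BI overexpressing; medium: Ham's F12 with 0.5% BSA, HEPES 25 mM, pH 7.4; also added: DiI-HDL 10 µg/mL; timing: 3 h uptake period with compound, 37 °C; signal: DiI fluorescence, bottom read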
FXN GAA850 act = increases GAA850 frataxin promoter reporter activity; HEK293 lucGAA850 FXN promoter luciferase reporter, 24 h; percent of 10 µM SAHA response; actives 0.56% (n = 360,000); activation, % at 6 µM;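 active = activation above the average of all compounds screened plus 3 SD, cutoff fixed separately per campaign, cut at about 7.5% in these data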;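 also: 0% = DMSO wells and 100% = 10 µM SAHA wells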
SR-BI HDL uptake = inhibitors of mouse SR-BI mediated HDL lipid uptake; Q61009; ldlA[mSR-BI] CHO cells, DiI-HDL uptake fluorescence, 3 h; inhibition, % at 12.5 µM; actives 0.96% (n = 320,000); AID 488896;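 active = mean replicate inhibition of at least 70% and a set share of replicates each scoring 70 or more; inconclusive = meets just one of the two criteria; inactive = fails both criteria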;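 also: 0% = median of neutral control wells and 100% = median of positive control wells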
GAA30 counter = counter-screen for GAA850 frataxin promoter activators: GAA30 promoter activation | actives 66% (n = 1,900) | AID 588350 | activation, % at 6 µM | HEK293 lucGAA30 FXN promoter luciferase, 24 h; DMSO = 0%, 5 µM ipriflavone = 100% | shares compounds with FXN GAA850 act;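 active = mean activation above the mean of solvent-only control wells plus 3 SD, cut at about 22% in these data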;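 also: counterscreen of GAA850 promoter hits where activity marks nonselective or luminescence artifacts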
FXN GAA850 conf = GAA850 FXN promoter activation confirmation. shares compounds with FXN GAA850 act. HEK293 lucGAA850 FXN promoter luciferase reporter, 24 h; 100% = activation by SAHA. activation, % at 6 µM. actives 86% (n = 1,900). AID 588351;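 active = mean activation above a set limit taken from the primary screen, cut at about 8% in these data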;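 also: 0% = DMSO wells and 100% = 10 µM SAHA wells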
An asterisk follows results filed as active; i = inactive; ? = inconclusive; / = no result given. In the library only some 3.7% were active in any assay of this set; here they are far more common.

SMILES | JMJD2C inh | AHR act | SR-BI DiI-HDL act | FXN GAA850 act | SR-BI HDL uptake | GAA30 counter | FXN GAA850 conf
Cc1cccc(-c2nc(CN3CCCC(C(=O)NC4CCCC4)C3)c(C)o2)c1 (stereo not given) | -5 | 3 | -13 | 8.0* | 13 | 10 | 6
O=C(Cn1nc(-c2ccc3c(c2)OCCO3)ccc1=O)Nc1cccc(NC(=O)c2ccccn2)c1 | 18 | 6 | / | / | / | / | /
CN(CCc1ccccn1)C(=S)Nc1cccc(S(=O)(=O)N(C)C)c1 | -12 | 3 | / | 1 | / | / | /
CC1=CC(C)(C)Nc2ccc(OC(=O)CCN3C(=O)c4ccccc4C3=O)cc21 | -1 | -7 | 18 | 11* | -18 | -16 | 23*
Cc1cc2cc3c(cc2nc1SCC(=O)N1CCN(C(=O)c2ccco2)CC1)OCO3 | -2 | 11 | -23 | -2 | 23 | / | /
Cc1cc(O)ccc1N/C=C/c1onc(C)c1[N+](=O)[O-] | 8 | 32 | -23 | 9.1* | 23 | 122* | 39*
O=c1c2[nH]c3ccc(Cl)cc3c2ncn1CCN1CCCCC1 | -3 | 11 | 27 | 1 | -27 | / | /
O=C(CSc1ccc2ccccc2c1)NCCc1ccc(O)c(O)c1 | -11 | 0 | 3 | 13* | -3 | 43* | 13*
CCCC(=O)Nc1nc(C)c(-c2csc(Nc3ccccc3C)n2)s1 | -15 | 15 | -29 | -1 | 28 | / | /
CC(=O)c1cccc(S(=O)(=O)NCCC(=O)O)c1 | -1 | 1 | 10 | 2 | -10 | / | /
O=C(Cc1ccccc1)NCC(=O)N1CCCCCC1 | 2 | 1 | 2 | 0 | -2 | / | /
COc1ccc(-c2csc(C(O)c3ccc(F)cc3)n2)cc1OC (stereo not given) | / | / | / | 2 | / | / | /
CCCCN1C(=O)C(O)(c2ccccc2)c2cc(Br)ccc21 (stereo not given) | 4 | 0 | 13 | 8.1* | -13 | 20 | 14*
Cn1c(CNc2cccc(Cl)c2)nnc1SCC#N | -7 | 21 | -6 | -1 | 6 | / | /
COc1cc2c(cc1OC)-c1cc(N3CCCc4ccccc43)nc(=O)n1CC2 | 9 | 15 | 20 | 10* | -20 | 22 | 16*
COc1ccc(-n2c(=S)[nH]c3cc(C(=O)Nc4ccc(OC)c(OC)c4)ccc3c2=O)cc1 | 7 | 5 | 9 | 11* | -9 | 8 | 6
Cc1cc(C(=O)CSc2n[nH]c(N)n2)c(C)n1-c1ccccc1 | 2 | 17 | -7 | 8.9* | 7 | 101* | 28*
CCC(=O)N1CCN(c2ccc(NC(=S)NC(=O)c3cccc([N+](=O)[O-])c3)cc2)CC1 | -6 | -3 | / | 2 | 53 | / | /
COC(=O)CCCn1c(C)cc(C(=O)CCl)c1C | -11 | 1 | 21 | -3 | -21 | / | /
O=c1c2ccccc2nc(-c2ccco2)n1Cc1ccccc1 | -25 | 7 | -4 | 8.2* | 4 | 107* | 28*
Brc1ccccc1OCCCn1cnc2ccccc21 | 13 | -4 | 28 | 8.7* | -28 | 101* | 36*
Cc1cc(Cl)n2c(nc3cc(F)c(F)cc32)c1C#N | ? | / | -11 | 15* | 11 | -51 | 29*
Cc1nnc(SCC(=O)c2cc(C)n(-c3ccc4c(c3)OCO4)c2C)s1 | 2 | 7 | -21 | 11* | 21 | 66* | 26*
c1ccc2c(-c3ccncc3)c[nH]c2c1 | -3 | -3 | 3 | -2 | -3 | / | /
N#C/C(=C/c1ccc(N2CCCCC2)o1)c1cccc(F)c1 | -14 | 0 | -44 | 15* | 44 | 106* | 41*
SMILES | JMJD2C inh | AHR act | SR-BI DiI-HDL act | FXN GAA850 act | SR-BI HDL uptake | GAA30 counter | FXN GAA850 conf
CNC(=O)c1sc2nc(-c3ccc(OC)cc3)cn2c1C | -5 | 22 | -10 | 5 | 10 | / | /
Cc1noc(/C=C/c2ccco2)c1S(=O)(=O)N1CCC(C(=O)N(C)Cc2ccccc2)CC1 | -1 | -4 | -6 | -1 | 6 | / | /
Cc1cccc2cc(CN(C(=O)c3cnccn3)C3CCCCC3)c(Cl)nc12 | -2 | -1 | -8 | 7.6* | 8 | 11 | 5
C=CCc1c(O)c(CC)cc2c(C)cc(=O)oc12 | -5 | 1 | / | 3 | / | / | /
CCc1ccc(C(=O)Cn2ncc(Cl)c(Cl)c2=O)cc1 | 9 | 2 | 10 | 8.5* | -10 | 15 | 15*
c1ccc(-c2cn3nc(-c4ccccc4)sc3n2)cc1 | -13 | 12 | 2 | 1 | -2 | / | /
CCC1CCc2sc(C(=O)NC3CCN(Cc4ccccc4)CC3)cc2C1 (stereo not given) | 0 | 0 | -63 | -2 | 63 | / | /
CC(=O)OC1CCC2(C)C(COc3ccc4ccc(=O)oc4c3)C(C)(O)CCC2C1(C)C (stereo not given) | -2 | 2 | -18 | 12* | 18 | -4 | 17*
O=C(c1ccco1)N1CCN(CC(O)Cn2c3ccccc3c3ccccc32)CC1 (stereo not given) | 9 | 22 | 2 | 0 | -2 | / | /
CC(=NNC(=S)Nc1ccccc1Cl)c1ccccn1 | / | / | -50 | 14* | 50 | -39 | 25*
COc1ccc(-c2nc3cc(NC(=O)Cc4ccc(OC)c(OC)c4)ccc3o2)cc1 | -3 | -15 | -1 | -3 | 1 | / | /
CC(C)CNC(=O)C1(C)CCCN1Cc1ccccc1OC(F)F (stereo not given) | / | / | / | 0 | / | / | /
CN(c1ccc(C(=O)NCCSC(C)(C)C)cc1)S(C)(=O)=O | 11 | 20 | 1 | 8.1* | -1 | 104* | 30*
CN(C)c1nc(C=C(C#N)C#N)c(Cl)n1-c1ccc(F)cc1 | -2 | / | -17 | 11* | 17 | -57 | 33*
CN(C)c1ccc(/C=C2\N=C(C(C)(C)C)OC2=O)cc1 | -10 | 3 | 28 | 1 | -28 | / | /
CCn1nc(NC(=O)CC(C)C)c2cc3cccc(C)c3nc21 | 16 | 8 | -13 | 0 | 13 | / | /
